Compound activity: PubChem BioAssay, Johns Hopkins Ion Channel Center
This is a sample that favours compounds with a hit; in the whole collection about 3.7% have one here.
KCNK9 inh: KCNK9 potassium channel inhibitors, primary screen, HEK293 cells, thallium flux | Potassium channel subfamily K member 9 (Homo sapiens), Q9NPC2 | FluxOR thallium flux fluorescence; stronger effect = lower value | B-score at 10 µM | 1.2% of 310,000 active | AID 488922, 2010;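 active = ratio B-score over 3 SD below the library mean, with starting fluorescence within 5 SD of its mean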;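 also: negative B-score means less thallium flux so channel inhibition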
hERG rescue: hERG rescue from dofetilide block, primary screen, cell-based, CHO-hERG, FluxOR thallium flux, dofetilide IC70; activation (rescue from dofetilide block), less the hit threshold, % at 10 µM; dofetilide IC70 present; AID 1511, 2009; 0.51% of 310,000 active;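 active = activation above the mean of controls blocked by dofetilide plus 5 SD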;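 also: thallium influx through hERG after potassium depolarization seen as dye fluorescence rise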
KCNQ1 pot: potentiators or activators of KCNQ1 channel, primary screen, cell-based, thallium flux, high-throughput; Potassium voltage-gated channel subfamily KQT member 1 (Homo sapiens), P51787; CHO-K1 KCNQ1, thallium flux FluxOR fluorescence; stronger effect = higher value; B-score at 10 µM; 0.35% of 310,000 active;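 active = fluorescence ratio B-score, a plate-corrected score, at least three library SD, with initial intensity B-score within 5 SD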
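Test system: CHO-K1 cells stably expressing KCNQ1 / Medium: assay buffer / Also added: depolarizing K+/Tl+ stimulus, K2SO4 and Tl2SO4 each 12.5 mM in 5x stock / Incubation: 90 min dye loading and 20 min compound exposure, both at room temperature / Signal: thallium influx via FluxOR fluorescence, kinetic imaging / Evaluation: B score of baseline-normalized fluorescence ratio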
KCNK3 inh: human KCNK3 channel inhibitors, primary screen, CHO cells, FluxOR thallium flux, B-score; FluxOR fluorescence; stronger effect = lower value; B-score at 10 µM; 0.84% of 340,000 active; AID 602410, 2012;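 active = B-score under library mean minus 4 SD, starting fluorescence ratio at most library mean plus 5 SD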;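 also: more negative B-score means stronger inhibition of thallium flux through KCNK3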
Kir21 block: inhibitors of mouse Kir2.1 inward-rectifier potassium channel; Inward rectifier potassium channel 2 (Mus musculus), P35561; HEK293-Kir2.1, FluxOR thallium flux fluorescence; stronger effect = lower value; B-score at 10 µM; 0.85% of 310,000 active; AID 1672, 2009;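 active = fluorescence ratio B-score at or below minus 3 SD of library scores, with starting-brightness B-score within 2 SD, cut at about -4.2 in these data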;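 also: channel flux triggered by added potassium and thallium sulfate stimulus; B-score of peak minus minimum fluorescence over baseline after thallium stimulus; more negative B-score means stronger Kir2.1 block with less thallium influx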
KCNQ1 inh: inhibitors of human KCNQ1 channel, primary screen, cell-based, thallium flux, high-throughput; Potassium voltage-gated channel subfamily KQT member 1 (Homo sapiens), P51787; CHO-K1 KCNQ1, FluxOR thallium flux fluorescence; stronger effect = higher value; B-score at 10 µM; 1.3% of 310,000 active; AID 2642, 2010;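 active = compounds whose thallium flux B-score, printed positive for inhibition, exceeds three library SD while starting fluorescence stays within three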;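 also: channel opened by potassium depolarization with thallium stimulus after 20 min compound exposure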
* hit, by the source's call; i = inactive; . = not tested or not shown.

SMILES	KCNK9 inh	hERG rescue	KCNQ1 pot	KCNK3 inh	Kir21 block	KCNQ1 inh
COC1CCCCC1NCCc1ccccc1 (stereo unspecified)	i	5.0*	i	i	-2.33	i
O=C(CF)NC(NC(=S)Nc1cccc([N+](=O)[O-])c1)C(Cl)(Cl)Cl (stereo unspecified)	i	-15.0	i	i	0.47	6*
CN(C)c1ccc(/C=C/[N+](=O)[O-])cc1	i	-17.2	i	i	-6.27*	12*
O=P(Oc1ccccc1)(Oc1ccccc1)c1ccccc1	i	-8.2	i	i	-5.89*	i
C#CC1(O)CCC2C3CCC4=C/C(=N/OCC(=O)NCC(=O)NC(C(=O)O)C(C)C)CC[C@]4(C)C3CC[C@@]21C (stereo partly specified)	i	-9.7	i	i	-1.18	i
CCN1C[C@]2(CO)CC[C@H](OC)[C@@]34C2[C@H](OC)[C@@](O)(C13)[C@@]1(O)C[C@H](OC)[C@H]2C[C@@H]4[C@@H]1[C@H]2OC	i	-8.2	i	i	-0.28	i
Cc1ccc(S(=O)(=O)NC(Cc2cnc[nH]2)C(=O)O)cc1 (stereo unspecified)	i	10.4*	i	i	0.4	i
COc1ccc(C(=O)O/N=C(/C(N)=O)P(=O)(OC(C)C)OC(C)C)cc1	i	2.6	i	i	-4.63*	i
Cc1nc2ccccc2c(=O)n1-c1cc([N+](=O)[O-])cc([N+](=O)[O-])c1	i	4.7*	i	i	-0.08	i
Cc1cc(C=O)c(C)n1C(C)C	i	-3.9	i	i	-0.06	i
Oc1ccc(Cl)cc1	.	.	.	i	.	.
Oc1ccc(C(=C(Cl)Cl)c2ccc(O)cc2)cc1	i	-19.6	i	.	-5.59*	6*
O=C(c1ccc2c(c1)OCO2)C1CCCN(Cc2ccc(F)c(F)c2)C1 (stereo unspecified)	i	-12.9	i	i	-0.24	i
CN(C)c1ccc(C2C3C=CC(C3)C2(C#N)C(=O)O)c(Br)c1 (stereo unspecified)	i	-0.1	i	i	0.04	i
Clc1ccc(CCNCc2ccncc2)c(Cl)c1	i	-4.6	i	i	-0.37	i
CCC1(CC)C(=O)NC(=O)N(CCc2ccccn2)C1=O	.	.	.	i	.	.
CC(NCc1ccc(Cl)cc1Cl)C(O)c1ccccc1 (stereo unspecified)	i	-2.8	i	i	-10.4*	i
O=C(CN1C(=O)CN=C(c2ccccc2Cl)c2cc(Cl)ccc21)NCc1ccco1	i	-2.2	i	i	-0.75	i
CCc1ccc(N2C(=O)NC(=O)C(CCc3ccncc3)(CCc3ccncc3)C2=O)cc1	i	-1.6	i	i	-1.35	i
O=C(Nc1cccc(C(F)(F)F)c1)OC1CN2CCC1CC2 (stereo unspecified)	i	-4.5	i	i	-1.58	i
Clc1ccccc1C1NCc2ccccc2-n2cccc21 (stereo unspecified)	i	-26.6	i	i	-5.17*	i
Cc1ccc(NP(=O)(Oc2ccccc2F)Oc2ccccc2F)cc1	i	-12.9	i	i	-0.83	6*
O=C(O)c1cccc2nc3ccccc3nc12	i	-2.7	i	i	0.02	i
CC/C(=N\Nc1ccccc1)c1c(O)n(-c2ccc(OC)cc2)c(=O)[nH]c1=O	i	-12.2	i	i	-0.2	i
S=P(NCCNP(=S)(N1CC1)N1CC1)(N1CC1)N1CC1	.	.	.	i	.	.
SMILES	KCNK9 inh	hERG rescue	KCNQ1 pot	KCNK3 inh	Kir21 block	KCNQ1 inh
NC(N)=N/N=C/c1ccc(N(c2ccccc2)c2ccccc2)cc1	i	-33.0	i	i	-6.2*	7*
Cc1cccc(OP(=O)(Nc2ccc(F)cc2)Oc2cccc(C)c2)c1	i	-29.8	i	i	1.73	8*
CS(=O)(=O)N1Cc2ccccc2-n2nncc2C1	.	.	.	i	.	.
COc1ccc(Cc2nccc3cc(OC)c(OC)cc23)cc1OC	i	-16.4	i	i	-8.28*	i
CN1CSC(=S)N(C)C1	i	-28.7	i	i	0.11	13*
CCOP(=O)(OCC)c1cc(CC)ccc1O	i	-5.4	i	i	0.09	i
CCCCn1c(=O)c(C(=O)NCc2ccccc2)c(O)c2ccccc21	i	-1.6	i	i	-1.19	8*
CCCCOC(=O)c1ccc(NC(=O)c2c(O)[nH]c(=O)[nH]c2=O)cc1	i	-7.7	i	i	1.07	i
COc1ccc(-c2cc(-c3ccccc3)[n+](C)c(-c3ccccc3)c2)cc1	i	-28.4	i	i	-2.49	12*
C[n+]1c(-c2ccccc2)cc(CCCCc2cc(-c3ccccc3)[n+](C)c(-c3ccccc3)c2)cc1-c1ccccc1	i	-20.6	i	i	-0.16	7*
Cc1ccc(C(=O)N[C@@H](C)CN2C3=NC[C@@H](Cc4ccccc4)N3C[C@H]2Cc2ccc(O)cc2)cc1Br	i	-21.1	i	.	-5.71*	i
CCOc1cc(C=C2C(=O)NC(=O)NC2=O)ccc1OS(=O)(=O)c1ccccc1	i	-9.9	i	i	-5.54*	i
O=C(c1cccc(Cl)c1)C1CCCN(Cc2cccc3cnccc23)C1 (stereo unspecified)	i	-10.6	i	i	-2.06	i
CCc1ccc(NP(=O)(Oc2ccccc2F)Oc2ccccc2F)cc1	-7.45*	-10.4	i	i	1.42	i
CC(C)CNC(=O)/C=C/C=C/CCCCCC/C=C/c1ccc2c(c1)OCO2	.	.	.	-9.42*	.	.
COc1ccc(NC(=O)C2C3CCC(O3)C2C(=O)O)c(OC)c1 (stereo unspecified)	i	-0.5	i	i	0.09	i
CCc1ccc(CNCCc2ccc(F)cc2)cc1	i	-8.6	i	i	-0.49	i
COc1c(C)cc(C(=O)C2CCCN(Cc3ccccn3)C2)cc1C (stereo unspecified)	i	0.3	i	i	0.15	i
c1ccc2c(c1)CC1CNCc3cccc(c31)S2 (stereo unspecified)	i	-7.9	i	i	-8.12*	i
CN1c2ccc([N+](=O)[O-])cc2CC2(C(=O)NC(=O)N(c3ccc(Br)cc3)C2=O)C1c1ccccc1 (stereo unspecified)	i	-5.5	i	i	2.1	6*
